Measured values as given in ChEMBL document CHEMBL3352088, “Novel derivatives of usnic acid effectively inhibiting reproduction of influenza A virus” (Bioorg Med Chem, 2014).

Experiment: Antiviral activity against rimantidine, amantidine-resistant Influenza A virus (A/California/07/09(H1N1)) pdm09 infected in MDCK cells assessed as inhibition of viral replication after 1 hrs by hemagglutination assay
Format: functional, Influenza A virus (A/California/07/2009(H1N1))
Settings: read-out: ED50 (the source's name)
How it was run: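 MDCK cells were pre-incubated 1 h at 37°C with serial twofold compound dilutions in MEM containing 2 mM arginine, 2 mM glutamine and 2 microgram/mL trypsin, then infected and cultured 48 h at 36°C. Supernatant was mixed with 1% chicken erythrocytes for 1 h at room temperature to read hemagglutination titer. ED50 is the concentration that halves virus production versus untreated cells.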

| SMILES | EC50 [µM] |
| --- | --- |
| CC(=O)c1c(O)c(C)c(O)c2c1OC1=Cc3c(c(C)nn3-c3ccccc3)C(=O)[C@@]12C | 69.5 |
| CC(=O)c1c(O)c(C)c(O)c2c1OC1=Cc3c(c(C)nn3-c3ccccc3)C(=O)[C@]12C | 56.3 |
| CC(=O)c1c(O)c(C)c(O)c2c1OC1=Cc3c(c(C)nn3-c3ccccc3)[C@@H](O)[C@@]12C | 2.4 |
| CC(=O)c1c(O)c(C)c(O)c2c1OC1=CC(=O)/C(=C(/C)NCC(=O)O)C(=O)[C@@]12C | 11.2 |
| CC(=O)c1c(O)c(C)c(O)c2c1OC1=CC(=O)/C(=C(/C)NCC(=O)O)C(=O)[C@]12C | 10.7 |
| CC(=O)c1c(O)c(C)c(O)c2c1OC1=CC(=O)/C(=C(/C)NCCC(=O)O)C(=O)[C@@]12C | 7.2 |
| CC(=O)c1c(O)c(C)c(O)c2c1OC1=CC(=O)/C(=C(/C)NCCC(=O)O)C(=O)[C@]12C | 14.5 |
| CC(=O)C1=C(O)C=C2O[C@]34O[C@@]3(C(C)=O)C(=O)C(C)=C(O)[C@]4(O)[C@@]2(C)C1=O | 10.6 |
| CC(=O)c1c(O)c(C)c(O)c2c1OC1=CC(=O)/C(=C(/C)NCCCC(=O)O)C(=O)[C@@]12C | 35 |
| CSCC[C@H](N/C(C)=C1\C(=O)C=C2Oc3c(C(C)=O)c(O)c(C)c(O)c3[C@@]2(C)C1=O)C(=O)O | 4.2 |
| CC(=O)C1=C(O)C[C@H]2Oc3c(C(C)=O)c(O)c(C)c(O)c3[C@@]2(C)C1=O | 8.1 |
| CC(=O)c1c(O)c(C)c(O)c2c1OC1=CC(=O)/C(=C(/C)N[C@@H](CC(C)C)C(=O)O)C(=O)[C@@]12C | 6.6 |
| CC(=O)c1c(O)c(C)c(O)c2c1OC1=CC(=O)/C(=C(/C)N[C@H](CC(=O)O)CC(C)C)C(=O)[C@]12C | 6.6 |
| CC(=O)c1c(O)c(C)c(O)c2c1OC1=CC(=O)/C(=C(/C)NCCCC(=O)O)C(=O)[C@]12C | 28 |
| CC(=O)c1c(O)c(C)c(O)c2c1OC1=Cc3c(c(C)nn3-c3cccc(C(F)(F)F)c3)C(=O)[C@@]12C | 68.4 |
| CC(=O)c1c(O)c(C)c(O)c2c1OC1=Cc3c(c(C)nn3-c3ccccc3)[C@H](O)[C@]12C | 12 |
| COc1c(C)c(O)c(C(=O)/C=C/c2ccccc2)c2c1[C@]1(C)C(=Cc3c(c(C)nn3-c3ccccc3)[C@H]1O)O2 | 32.7 |
| COc1c(C)c(O)c(C(=O)/C=C/c2ccc(Cl)cc2)c2c1[C@]1(C)C(=Cc3c(c(C)nn3-c3ccccc3)[C@H]1O)O2 | 55.1 |
| COc1ccccc1/C=C/C(=O)c1c(O)c(C)c(OC)c2c1OC1=Cc3c(c(C)nn3-c3ccccc3)[C@@H](O)[C@@]12C | 82.7 |
| COc1ccc(/C=C/C(=O)c2c(O)c(C)c(OC)c3c2OC2=Cc4c(c(C)nn4-c4ccccc4)[C@@H](O)[C@@]23C)cc1OC | 34.5 |
| COc1cccc(/C=C/C(=O)c2c(O)c(C)c(OC)c3c2OC2=Cc4c(c(C)nn4-c4ccccc4)[C@@H](O)[C@@]23C)c1OC | 50.7 |
| COc1ccc(/C=C/C(=O)c2c(O)c(C)c(OC)c3c2OC2=Cc4c(c(C)nn4-c4ccccc4)[C@@H](O)[C@@]23C)c(OC)c1OC | 32.8 |
| COc1cc(/C=C/C(=O)c2c(O)c(C)c(OC)c3c2OC2=Cc4c(c(C)nn4-c4ccccc4)[C@@H](O)[C@@]23C)cc(OC)c1OC | 8.2 |
| COc1ccc(OC)c(/C=C/C(=O)c2c(O)c(C)c(OC)c3c2OC2=Cc4c(c(C)nn4-c4ccccc4)[C@@H](O)[C@@]23C)c1 | 25.9 |
| COc1ccc(/C=C/C(=O)c2c(O)c(C)c(OC)c3c2OC2=Cc4c(c(C)nn4-c4ccccc4)[C@@H](O)[C@@]23C)c(OC)c1 | 25.9 |
| COc1c(C)c(O)c(C(=O)/C=C/c2ccc(SC)cc2)c2c1[C@]1(C)C(=Cc3c(c(C)nn3-c3ccccc3)[C@H]1O)O2 | 53 |
| COc1cccc(/C=C/C(=O)c2c(O)c(C)c(OC)c3c2OC2=Cc4c(c(C)nn4-c4ccccc4)C(=O)[C@@]23C)c1OC | 8.7 |
| COc1ccc(-c2cc(-c3c(O)c(C)c(OC)c4c3OC3=Cc5c(c(C)nn5-c5ccccc5)[C@@H](O)[C@@]34C)n[nH]2)cc1 | 102 |

| SMILES | EC50 [µM] |
| --- | --- |
| COc1c(C)c(O)c(C(=O)/C=C/c2ccccc2)c2c1[C@@]1(C)C(=Cc3c(c(C)nn3-c3ccccc3)[C@@H]1O)O2 | 60.6 |
| COc1c(C)c(O)c(C(=O)/C=C/c2ccc(Cl)cc2)c2c1[C@@]1(C)C(=Cc3c(c(C)nn3-c3ccccc3)[C@@H]1O)O2 | 79.4 |
| COc1ccccc1/C=C/C(=O)c1c(O)c(C)c(OC)c2c1OC1=Cc3c(c(C)nn3-c3ccccc3)[C@H](O)[C@]12C | 64.9 |
| COc1cccc(/C=C/C(=O)c2c(O)c(C)c(OC)c3c2OC2=Cc4c(c(C)nn4-c4ccccc4)[C@H](O)[C@]23C)c1OC | 76.4 |
| CC(=O)C1=C(O)C=C2Oc3c4c(c(C)c(O)c3[C@]2(C)C1=O)OCC4=O | 64.3 |
| CC(=O)C1=C(O)C=C2Oc3c4c(c(C)c(O)c3[C@@]2(C)C1=O)OCC4=O | 64.3 |
| COc1ccccc1/C=C1\Oc2c(C)c(O)c3c(c2C1=O)OC1=CC(O)=C(C(C)=O)C(=O)[C@@]13C | 4.8 |
| CC(=O)C1=C(O)C=C2Oc3c4c(c(C)c(O)c3[C@@]2(C)C1=O)O/C(=C\c1ccc(Br)cc1)C4=O | 4.7 |
| CC(=O)C1=C(O)C=C2Oc3c4c(c(C)c(O)c3[C@@]2(C)C1=O)O/C(=C\c1ccncc1)C4=O | 7.7 |
| CC(=O)C1=C(O)C=C2Oc3c4c(c(C)c(O)c3[C@@]2(C)C1=O)O/C(=C\c1cccnc1)C4=O | 7 |
| CC(=O)C1=C(O)C=C2Oc3c(C(=O)CSc4nc5ccccc5s4)c(O)c(C)c(O)c3[C@@]2(C)C1=O | 29.5 |
| CC(=O)C1=C(O)C=C2Oc3c(C(=O)CSc4nc5ccccc5o4)c(O)c(C)c(O)c3[C@@]2(C)C1=O | 2 |
| CC(=O)C1=C(O)C=C2Oc3c(C(=O)CSCc4ccccc4)c(O)c(C)c(O)c3[C@@]2(C)C1=O | 2.1 |
| CC(=O)C1=C(O)C=C2Oc3c(C(=O)CSCc4ccc(C)cc4)c(O)c(C)c(O)c3[C@@]2(C)C1=O | 2.1 |
| CC(=O)C1=C(O)C=C2Oc3c(C(=O)CSCc4ncccc4C(=O)O)c(O)c(C)c(O)c3[C@@]2(C)C1=O | 56.3 |
| COc1c(C)c(O)c2c(c1C(=O)CSC1=NCCS1)OC1=CC(O)=C(C(C)=O)C(=O)[C@@]12C | 14.7 |
| COc1ccc2[nH]c(SCC(=O)c3c(OC)c(C)c(O)c4c3OC3=CC(O)=C(C(C)=O)C(=O)[C@@]34C)nc2c1 | 24.3 |
| COc1c(C)c(O)c2c(c1C(=O)CSc1nc3ccccc3o1)OC1=CC(O)=C(C(C)=O)C(=O)[C@]12C | 23.7 |
| COc1c(C)c(O)c2c(c1C(=O)CSCCC(=O)O)OC1=CC(O)=C(C(C)=O)C(=O)[C@@]12C | 161 |
| CC(=O)C1=C(O)C=C2Oc3c(C(C)=O)c(OC(F)(Cl)C(F)F)c(C)c(O)c3[C@@]2(C)C1=O (stereo not given in full) | 7.2 |
| CC(=O)C1=C(O)C=C2Oc3c(C(C)=O)c(OC(=O)c4ccccc4Br)c(C)c(OC(=O)c4ccccc4Br)c3[C@@]2(C)C1=O | 7.8 |
| CC(=O)C1=C(O)C=C2O[C@@]34O[C@]3(C(C)=O)C(=O)C(C)=C(O)[C@@]4(O)[C@]2(C)C1=O | 28.7 |
| CC(=O)[C@@]12O[C@@]13OC1=Cc4c(c(C)nn4-c4ccccc4)C(=O)[C@]1(C)[C@@]3(O)C(O)=C(C)C2=O | 13.4 |
| COc1c(C)c(O)c(C(C)=O)c2c1[C@]1(C)C(=Cc3c(c(C)nn3-c3ccccc3)CC13CO3)O2 (single isomer, unassigned; (+)) | 262 |
| COc1c(C)c(O)c(C(=O)/C=C/c2ccccc2)c2c1[C@]1(C)C(=Cc3c(c(C)nn3-c3ccccc3)CC13CO3)O2 (single isomer, unassigned; (+)) | 5.5 |
| CC(=O)C1=C(O)C=C2Oc3c(C(C)=O)c(O)c(C)c(O)c3[C@@]2(C)C1=O [(+)-USNIC ACID] | 51.7 |
| CC(=O)C1=C(O)C=C2Oc3c(C(C)=O)c(O)c(C)c(O)c3[C@]2(C)C1=O [(-)-USNIC ACID] | 13.1 |
